Apaf1 activ: activators of human Apaf-1 apoptosome; O14727; Apaf-1 apoptosome caspase-3 activation, DEVD-Rh110 fluorescence; active compounds read low; activity change, negative = activation, % at 20 µM; 330,000 compounds, 0.31% hits;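 active = activity change at or below -40% at 20 µM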
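system = biochemical Apaf-1 apoptosome reconstitution | buffer or medium = 20 mM HEPES pH 7.5 with CHAPS, BSA | also added = dATP and cytochrome c as apoptosome triggers, (Z-DEVD)2-Rh110 substrate | incubation = 30 min compound preincubation and 50 min reaction, both room temperature | measured by = fluorescence, 540 nm emission, 480 nm excitation | read-out basis = Caspase-3 cleavage activity downstream of Apaf-1 activation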
Rh110 interf act: interferes with Rh110 fluorescence, flagging false Apaf-1 activators | fluorescence interference (activity change), % at 20 µM, hits read low | Rh110 fluorescence interference, quenched caspase reaction, Ex480/Em540 | shares compounds with Apaf1 activ | 980 tested, under 10 active;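 active = mean activity change at or below -40% when tested at 20 µM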
Apaf-1 act conf2: Apaf-1 (human) activation, single-dose confirmed; AID 504617; activity change, negative = activation, % at 20 µM; 980 compounds, 5% hits; reconstituted apoptosome caspase-3 activity, DEVD-Rh110 fluorescence; active compounds read low; shares compounds with Apaf1 activ;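 active = mean activity change at or below -40%, meaning activation of 40% or more, at 20 µM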
Apaf1 act interf: counter-screen for Apaf-1 activators: fluorescence interference, dose response | shares compounds with Apaf1 activ | AID 588592 | 55 tested, under 10 active | fluorescence interference counterscreen, Apaf-1 activator assay | EC50, µM; call rule not given here
An asterisk follows results filed as active; nt = not tested or not shown; + = active, no number. These entries were drawn from the full list.

SMILES	Apaf1 activ	Rh110 interf act	Apaf-1 act conf2	others
CC(C)N(C(=O)[C@H]1C[C@H](CC(=O)NCCCN(C)C)C(=O)N2CCc3c([nH]c4cc(-c5ccco5)ccc34)[C@]12C)C(C)C	52	nt	nt
Cc1ccc2c(c1)c1ccc3c(c1n2C)C(=O)C=CC3=O	57	nt	nt
Cc1cc(Cl)ccc1NC(=S)NC1CCCC1	-42*	12	23
COc1ccccc1N1CCN(C(=O)c2cc(C(C)(C)C)oc2C)CC1	-380*	4	7
CSc1ccc(CN(C)C(=O)c2cccc(S(=O)(=O)NCc3ccccc3)c2)cc1	67	nt	nt
CC(C)COc1ccc(C(=O)Nc2scc(-c3ccc(Cl)cc3Cl)c2C(N)=O)cc1	45	nt	nt
O=C(NCCc1ccccc1)C1CCCN1C(=O)Nc1ccc(F)cc1 (stereo unspecified)	-43*	6	12
O=[N+]([O-])c1ccc(-c2ccc(C=Nc3cccc4ccccc34)o2)cc1	46	nt	nt
CCC(CO)Oc1cc(NCc2ccc(F)cc2)c2ncn(C(C)C)c2c1 (stereo unspecified)	43	nt	nt
O=C1/C(=C/c2ccccn2)SC(=S)N1c1ccc(O)cc1	-47*	-1	-10
COc1ccc2c(c1OC)C(=O)OC2C1c2c(cc3c(c2OC)OCO3)CCN1C (stereo unspecified)	5	nt	nt
CCC(C)N(C(=O)COC(=O)c1cc([N+](=O)[O-])ccc1N1CCOCC1)C1CCS(=O)(=O)C1 (stereo unspecified)	78	nt	nt
Cc1noc(C)c1COc1ccccc1C(=O)N1CCN(c2cccc(Cl)c2)CC1	52	nt	nt
CCOC(=O)CCC(=O)NNC(=O)COc1ccc(C(C)C)cc1Br	-108*	-9	9
CCOc1ccccc1N1CSC2=C(C#N)C(c3c(OC)ccc4ccccc34)CC(=O)N2C1 (stereo unspecified)	41	nt	nt
COc1ccc(N2C(=O)CC(N(CCc3ccc(OC)c(OC)c3)C(=S)Nc3ccccc3)C2=O)cc1 (stereo unspecified)	-41*	-4	16
CN1CCN(S(=O)(=O)c2ccc(N3CCN(C(c4ccccc4)c4ccccc4)CC3)nc2)CC1	-78*	-3	11
CCOC(=O)c1c(C)c2c(=O)[nH]cnc2n1-c1ccccc1	58	nt	nt
COCCN1C=C2C(=O)C(C)(OC(=O)CCC(=O)OC)C(=O)C=C2C=C1C1CC1 (stereo unspecified)	43	nt	nt
COc1ccc2[nH]c(=O)c(CNc3ccccc3OC)cc2c1	51	nt	nt
CCCCN(CC)c1nc(N)c2c(N)nc(OCC)cc2c1C#N	98	nt	nt
CN(C)CCNC(=O)c1ccc(COc2ccc(Cl)cc2Cl)cc1	46	nt	nt
COc1ccc(/C=C2\SC(=S)N(CCC(=O)Nc3ccc(C(=O)O)cc3)C2=O)cc1OC	-364*	4	-133*	Apaf1 act interf=>100
CCCCn1c(N)c(N(CC)C(=O)CN2C(=O)NC(C)(c3ccccc3)C2=O)c(=O)[nH]c1=O (stereo unspecified)	-441*	9	11
O=c1[nH]c(Nc2ccccc2Cl)cc2ccccc12	98	nt	nt
SMILES	Apaf1 activ	Rh110 interf act	Apaf-1 act conf2	others
Cc1cc2oc3cc(NCCC4CCCN4C)ccc3c(=O)c2cc1C (stereo unspecified)	44	nt	nt
Cc1ccc(S(=O)(=O)CCC(=O)NCc2ccccc2)cc1	-64*	4	8
Cc1ccc(C(=O)NCC(=O)N2CCCCCCC2)cc1	61	nt	nt
Cc1ccc(C(=O)NNc2cc(N3CCCC3)nc(N3CCCC3)n2)cc1	97	nt	nt
COc1ccc2cc1Oc1ccc(cc1)C[C@H]1c3c(cc(OC)c4c3Oc3c(ccc5c3[C@H](C2)N(C)CC5)O4)CCN1C	59	nt	nt
O=C(Nc1ccccc1C(=O)N1CCN(Cc2ccccc2)CC1)c1ccccc1	-95*	-15	8
COc1cc(C(=O)N2CCN(c3cccc(C)c3C)CC2)ccc1OCC(=O)N1CCOCC1	51	nt	nt
C#CCOCCOCCOCCNc1nc(N2CCN(C(=O)CCCCCCCCCCNC(=O)Cn3cc(C[C@@H](C)O)nn3)CC2)nc(N2CCN(C(=O)CCCCCCCCCCNC(=O)[C@@H](CCC(=O)O)n3cc(CCCCCN)nn3)CC2)n1	52	nt	nt
CCN(Cc1ccccc1)C(=O)c1c[nH]c2ccc(S(=O)(=O)N(C)CCC#N)cc2c1=O	-55*	4	5
Cc1c(CCC(C)C)c(=O)n2c([nH]c3ccccc32)c1C#N	60	nt	nt
CCC(C)c1ccc(NC(=O)C2CCN(c3ncccn3)CC2)cc1 (stereo unspecified)	-122*	11	16
CCN1CCc2c(sc(NC(=O)c3ccc(C(=O)c4ccccc4)cc3)c2C(N)=O)C1	44	nt	nt
CCOc1cc(/C=C2/C(=O)N(c3ccccc3)N=C2C)ccc1OC(=O)c1ccco1	97	nt	nt
NC(=O)[C@@H]1CCCNc2c(I)cc([N+](=O)[O-])cc2C(=O)N[C@@H](CCCN=C(N)N)C(=O)N[C@@H](CCCN=C(N)N)C(=O)N1	41	nt	nt
CCN(CC)C1=CC2=CC(=C(C#N)C#N)CCC2CC1 (stereo unspecified)	-141*	+	-77*
C#CCOCCOCCOCCNc1nc(N2CCN(C(=O)CCCCCCCCCCNC(=O)[C@H](CO)n3cc(CCCSC)nn3)CC2)nc(N2CCN(C(=O)CCCCCCCCCCNC(=O)[C@H](CCCCN)n3cc(C[C@@H](C)CC)nn3)CC2)n1	68	nt	nt
O=S(=O)(NCC(Nc1ccccc1)c1ccccc1)c1ccc(Cl)cc1 (stereo unspecified)	-245*	8	18
CCOc1cc(CNc2ccc(O)cc2)ccc1OCc1ccc(Cl)cc1Cl	94	nt	nt
CCc1cccc2c(C#N)cn(CCOc3ccccc3OC)c12	-104*	3	17
CCCCN(CC)S(=O)(=O)c1ccc(C(=O)N(CCCN(C)C)c2nc3cc(C)cc(C)c3s2)cc1	47	nt	nt
CC(CNc1ccccc1O)C(=O)O (stereo unspecified)	-165*	4	-81*	Apaf1 act interf=>100
COc1cccc(OC)c1-c1nn2c(-c3cc(-c4ccccc4)n[nH]3)nnc2s1	53	nt	nt
CN1CCc2cccc3c2[C@H]1Cc1ccc(O)c(O)c1-3	42	nt	nt
NS(=O)(=O)c1ccc(NC2=CC(=O)C(=O)c3ccccc32)cc1	95	nt	nt
COc1ccc(Cl)cc1C(=O)OCC(=O)NC1CCCC(C)C1C (stereo unspecified)	-41*	12	15
SMILES	Apaf1 activ	Rh110 interf act	Apaf-1 act conf2	others
Nc1nc2c(s1)CCc1c-2cnn1-c1ccccc1	93	nt	nt
O=C1c2ccccc2-c2nnc(-c3ccccc3)cc21	71	nt	nt
O=C(Cc1cc(=O)[nH][nH]1)N/N=C/C=C/c1ccccc1	48	nt	nt
CC(=O)c1ccc(OCCCC(=O)N2CCN(S(=O)(=O)c3ccc(C)cc3C)CC2)cc1	40	nt	nt
Cc1[nH]n(-c2ccccc2)c(=O)c1/C=N/Nc1nncc(-c2ccccc2)n1	81	nt	nt
CN(C)C(=O)c1ccc(NC(=O)COc2cccc(Oc3ccccc3)c2)cc1	61	nt	nt
CNC(=O)c1[nH]cnc1C(=O)Nc1ccc(C)cc1	-205*	4	5
Nc1c(C(=O)NCCN2CCOCC2)c2nc3ccccc3nc2n1CCc1ccccc1F	43	nt	nt
O=[N+]([O-])c1cccc(OCc2cn3cccnc3n2)c1	-66*	10	3
